From ChEMBL document CHEMBL1132205, “Desazadesmethyldesferrithiocin analogues as orally effective iron chelators” (J Med Chem, 1999)

Key:
Rattus norvegicus [1] = assay: Efficiency of the chelator [(net iron excretion ) / (total iron binding capacity of chelator)] to induce iron clearance in rat at a peroral dose of 150 umol/kg.; type: functional
Method in brief: (§1)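 Male Sprague–Dawley rats (~400 g) had bile-duct cannulation under ip pentobarbital. Chelator in 40% Cremophor RH-40/water was given at 150 µmol/kg, po or sc. Bile was collected at 3-h intervals for 24 h and urine every 24 h; iron was measured in both. Net iron = treated minus control excretion, divided by the theoretical 2:1 ligand–iron binding capacity, as a percent.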

Monkey [2] = assay: Efficiency of the chelator [(net iron excretion ) / (total iron binding capacity of chelator)] to induce iron clearance in monkey at a peroral dose of 75 umol/kg.
Rattus norvegicus [3] = assay: Efficiency of the chelator [(net iron excretion ) / (total iron binding capacity of chelator)] to induce iron clearance in rat at a subcutaneous dose of 150 uMol/kg.; type: functional; method in brief: as §1
Rattus norvegicus [4] = assay: Chronic toxicity in 5 rats administered by gavage at a dose of 384 [uMol/kg/day] X 10 days, measured as number of deaths. Activity value is 5/5.; type: organism-based; conditions: in vivo, po, 240 h
Monkey [5] = assay: Efficiency of the chelator [(net iron excretion ) / (total iron binding capacity of chelator)] to induce iron clearance in monkey at a peroral dose of 300 uMol/kg.; type: functional, Cercopithecidae
Method in brief: (§2)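 Capuchin (Cebus apella) monkeys were iron-loaded with 2–3 iron dextran iv infusions to about 500 mg Fe/kg, then rested at least 60 days. Chelator was given po in 40% Cremophor RH-40/water. Feces and urine were collected every 24 h, from 4 days pre-dose to 5 days post-dose, and iron was measured by flame AAS. Efficiency = (2-day post-dose iron − mean 4-day baseline) / theoretical output for a 2:1 ligand–iron complex, as a percent.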

[6] = log P value measured in TRIS buffer at a pH 7.4.; type: physicochemical
Method in brief: (§3)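 Shake-flask octanol/50 mM TRIS buffer pH 7.4 at 24 °C, with 3–5 min mixing and 1–24 h settling. Phase concentrations were read by UV spectrometry. Values are distribution coefficients uncorrected for partial ionization of the acids.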

[7] = Octanol-water apparent distribution coefficient measured in TRIS buffer at a pH 7.4.; type: physicochemical; method in brief: as §3
Rattus norvegicus [8] = assay: Efficiency of the chelator [(net iron excretion ) / (total iron binding capacity of chelator)] to induce iron clearance in rat at a peroral dose of 150 uMol/kg.; type: functional; method in brief: as §1
Monkey [9] = assay: Efficiency of the chelator [(net iron excretion ) / (total iron binding capacity of chelator)] to induce iron clearance in monkey at a peroral dose of 150 uMol/kg.; type: functional, Cercopithecidae; method in brief: as §2
Rattus norvegicus [10] = assay: Chronic toxicity in 5 rats administered by gavage at a dose of 384 [uMol/kg/day] X 10 days, measured as number of deaths. Activity value is 5/5; type: organism-based; conditions: in vivo, po, 240 h
Rattus norvegicus [11] = assay: Chronic toxicity in rats administered by gavage at a dose of 384 [uMol/kg/day] X 10 days, measured as number of deaths. Activity value is 0/5 (All histopathologies normal; well tolerated for 10-day test period); type: organism-based; conditions: in vivo, po, 240 h
Rattus norvegicus [12] = assay: Chronic toxicity in 5 rats administered by gavage at a dose of 384 [uMol/kg/day] X 10 days, measured as number of deaths. Activity value is 0/5 (All histopathologies normal; well tolerated for 10-day test period); type: organism-based; conditions: in vivo, po, 240 h

For `O=C(O)[C@@H]1CSC(c2nc3ccccc3cc2O)=N1`, the Efficiency (Rattus norvegicus [1]) was 12.3% and the Efficiency (Monkey [2]) was less than 0.5%.
In the case of `O=C(O)[C@H]1CSC(Cc2ccccc2O)=N1`, the Efficiency (Rattus norvegicus [1]) is reported as less than 0.5% and the Efficiency (Rattus norvegicus [3]) is reported as less than 0.5%.
With `O=C(O)[C@H]1CSC(c2ccccc2O)=N1` the No. of deaths (Rattus norvegicus [4]) was “Number of deaths 5/5”, the Efficiency (Monkey [5]) was 12.4% and the Efficiency (Rattus norvegicus [1]) was 1.4%. For the same compound, the logD [6] was -0.93 and the K app [7] was 0.12.
Compound `Cc1ccc(O)c(C2=NC(C(=O)O)CC2)c1.Cl` (centres undefined) has an Efficiency (Rattus norvegicus [1]) of less than 0.5% and an Efficiency (Rattus norvegicus [3]) of less than 0.5%.
For `COc1cccc(C2=N[C@@H](C(=O)O)CS2)c1O`, the Efficiency (Rattus norvegicus [1]) was 0.9% and the Efficiency (Rattus norvegicus [3]) was 0.5%.
In the case of `O=C(O)[C@H]1CSC(c2cccc(O)c2O)=N1`, the Efficiency (Rattus norvegicus [3]) is reported as less than 0.5% and the Efficiency (Rattus norvegicus [8]) is reported as less than 0.5%.
In the case of `O=C(O)[C@H]1CSC(c2nc3ccccc3cc2O)=N1`, the Efficiency (Rattus norvegicus [1]) is reported as 5.9% and the Efficiency (Monkey [9]) is reported as 3.5%.
With `O=C(O)CC[C@H]1CSC(c2ccccc2O)=N1` the Efficiency (Rattus norvegicus [1]) was less than 0.5%.
For `C[C@]1(C(=O)O)CSC(c2ncccc2O)=N1` [DESFERRITHIOCIN], the Efficiency (Rattus norvegicus [1]) was 5.5%, the No. of deaths (Rattus norvegicus [10]) was “Number of deaths 5/5” and the logD [6] was -1.77. For the same compound, the Efficiency (Monkey [9]) was 16.1% and the K app [7] was 0.017.
For `O=C(O)[C@H]1CSC(c2ccc(O)cc2O)=N1`, the No. of deaths (Rattus norvegicus [11]) was “well tolerated for 10-day test period”, the logD [6] was -1.2 and the Efficiency (Rattus norvegicus [8]) was 2.4%. For the same compound, the Efficiency (Monkey [9]) was 4.2% and the K app [7] was 0.063.
For `O=C(O)C1CN=C(c2ccccc2O)N1` (centres undefined), the Efficiency (Rattus norvegicus [1]) was less than 0.5% and the Efficiency (Rattus norvegicus [3]) was less than 0.5%.
With `O=C(O)c1ccc(C2=N[C@@H](C(=O)O)CS2)c(O)c1` the Efficiency (Rattus norvegicus [1]) was less than 0.5% and the Efficiency (Rattus norvegicus [3]) was less than 0.5%.
For `O=C(O)C[C@H]1CSC(c2ccccc2O)=N1`, the Efficiency (Rattus norvegicus [1]) was less than 0.5%.
With `O=C(O)[C@H]1CSC(c2ncccc2O)=N1` the Efficiency (Monkey [5]) was 8%, the Efficiency (Rattus norvegicus [1]) was 2.4% and the logD [6] was -1.87. For the same compound, the No. of deaths (Rattus norvegicus [12]) was “well tolerated for 10-day test period”, the Efficiency (Monkey [9]) was 4.8% and the K app [7] was 0.013.
